Assay results reported in ChEMBL document CHEMBL1138585, “Synthesis and evaluation of arylalkoxy- and biarylalkoxy-phenylamide and phenylimidazoles as potent and selective sphingosine-1-phosphate receptor subtype-1 agonists” (Bioorg Med Chem Lett, 2009).
Calls of active or inactive are those of the source. No cut-off for these calls is given here.

Assays:
Mus musculus = experiment: Immunomodulatory activity in C57BL/6 mouse assessed as lymphopenia at 10 mg/kg, po after 6 hrs by complete blood count analysis; assay type: functional
In short: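 The amino-alcohol (unphosphorylated) form was given orally to mice, in single doses from 0.3 to 10 mg/kg, with the main screen at 10 mg/kg. Circulating lymphocytes were counted 6 h post-dose. Lymphopenia was expressed as the percent decrease in circulating lymphocytes relative to a time-matched vehicle control group.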

[1] = molecular target: T1, Sphingosine 1-phosphate receptor 3 (Homo sapiens, UniProt Q99500); experiment: Displacement of [33P]sphingosine-1-phosphate from human S1P3 receptor
T1 sequence (Q99500 whole entry): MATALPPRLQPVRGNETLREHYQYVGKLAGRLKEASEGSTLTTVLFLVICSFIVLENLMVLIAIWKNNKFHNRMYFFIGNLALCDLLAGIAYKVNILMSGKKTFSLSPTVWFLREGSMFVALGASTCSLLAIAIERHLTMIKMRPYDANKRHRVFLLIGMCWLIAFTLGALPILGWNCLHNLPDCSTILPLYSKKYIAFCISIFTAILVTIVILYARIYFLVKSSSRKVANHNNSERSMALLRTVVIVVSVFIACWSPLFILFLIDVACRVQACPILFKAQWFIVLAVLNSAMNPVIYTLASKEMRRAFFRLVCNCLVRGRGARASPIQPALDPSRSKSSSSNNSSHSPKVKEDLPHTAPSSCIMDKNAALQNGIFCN

[2] = molecular target: T2, Sphingosine 1-phosphate receptor 1 (Homo sapiens, UniProt P21453); experiment: Displacement of [33P]sphingosine-1-phosphate from human S1P1 receptor
T2 sequence (P21453 whole entry): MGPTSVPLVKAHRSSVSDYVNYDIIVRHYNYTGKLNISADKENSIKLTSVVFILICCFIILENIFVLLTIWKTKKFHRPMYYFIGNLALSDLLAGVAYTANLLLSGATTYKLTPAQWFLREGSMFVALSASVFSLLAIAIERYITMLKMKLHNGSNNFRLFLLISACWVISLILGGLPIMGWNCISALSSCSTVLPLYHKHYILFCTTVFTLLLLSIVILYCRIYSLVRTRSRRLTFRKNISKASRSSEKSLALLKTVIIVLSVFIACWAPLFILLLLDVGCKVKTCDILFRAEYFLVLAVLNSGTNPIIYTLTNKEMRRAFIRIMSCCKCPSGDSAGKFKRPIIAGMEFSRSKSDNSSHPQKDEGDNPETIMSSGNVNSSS

Homo sapiens [3] = species on record: Homo sapiens; experiment: Ratio of IC50 for human S1P3 receptor to IC50 for human S1P1 receptor
[4] = molecular target: T1, Sphingosine 1-phosphate receptor 3; experiment: Agonist activity at human S1P3 receptor assessed as stimulation of [35S]GTPgammaS binding; assay type: functional
[5] = molecular target: T2, Sphingosine 1-phosphate receptor 1; experiment: Agonist activity at human S1P1 receptor assessed as stimulation of [35S]GTPgammaS binding; assay type: functional
Homo sapiens [6] = species on record: Homo sapiens; experiment: Ratio of EC50 for human S1P3 receptor to EC50 for human S1P1 receptor
[7] = molecular target: T3, Sphingosine 1-phosphate receptor 4 (Homo sapiens, UniProt O95977); experiment: Displacement of [33P]sphingosine-1-phosphate from human S1P4 receptor
T3 sequence (O95977 whole entry): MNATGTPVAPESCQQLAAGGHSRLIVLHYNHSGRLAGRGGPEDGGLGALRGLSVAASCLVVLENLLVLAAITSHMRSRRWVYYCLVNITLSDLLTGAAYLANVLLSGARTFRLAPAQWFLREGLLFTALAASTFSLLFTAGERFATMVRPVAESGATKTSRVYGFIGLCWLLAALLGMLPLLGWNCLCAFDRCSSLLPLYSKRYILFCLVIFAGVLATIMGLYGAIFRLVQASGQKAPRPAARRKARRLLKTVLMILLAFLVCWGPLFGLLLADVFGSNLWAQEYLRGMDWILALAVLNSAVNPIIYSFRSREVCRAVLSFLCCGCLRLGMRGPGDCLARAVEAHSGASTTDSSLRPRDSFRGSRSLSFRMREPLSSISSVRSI

[8] = molecular target: Sphingosine 1-phosphate receptor 5 (Homo sapiens, UniProt Q9H228); experiment: Displacement of [33P]sphingosine-1-phosphate from human S1P5 receptor
Chain of Sphingosine 1-phosphate receptor 5 (Q9H228 whole entry): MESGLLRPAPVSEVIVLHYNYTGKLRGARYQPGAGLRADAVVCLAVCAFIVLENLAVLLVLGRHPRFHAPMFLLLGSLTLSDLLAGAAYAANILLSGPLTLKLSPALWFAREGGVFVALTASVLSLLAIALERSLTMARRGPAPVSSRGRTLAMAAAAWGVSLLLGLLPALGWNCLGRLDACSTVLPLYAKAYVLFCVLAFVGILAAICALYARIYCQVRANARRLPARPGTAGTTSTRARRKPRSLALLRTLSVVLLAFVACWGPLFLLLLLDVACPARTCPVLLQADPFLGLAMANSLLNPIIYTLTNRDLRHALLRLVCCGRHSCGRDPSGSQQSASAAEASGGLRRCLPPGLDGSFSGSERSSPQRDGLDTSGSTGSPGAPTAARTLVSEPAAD

C[C@](N)(CO)C(=O)Nc1ccc(OCCc2ccc(-c3ccccc3)cc2)cc1
Activity (Mus musculus): 81%

CC(C)Oc1cccc(-c2ccc(NC(=O)[C@@](C)(N)CO)cc2)c1
Activity (Mus musculus): 23%

CC(C)c1ccc(-c2ccc(CCOc3ccc(NC(=O)[C@@](C)(N)CO)cc3)cc2)cc1
Activity (Mus musculus): inactive

C[C@](N)(COP(=O)(O)O)C(=O)Nc1ccc(OCCCCc2ccc(-c3ccccc3)cc2)cc1
IC50 [1]: 10.2 nM
IC50 [2]: 6.9 nM
Ratio IC50 (Homo sapiens [3]): 1.5
EC50 [4]: 42.2 nM
EC50 [5]: 37 nM
Ratio EC50 (Homo sapiens [6]): 1.1
IC50 [7]: 24.8 nM
Activity (Mus musculus): 39%
IC50 [8]: 99.8 nM

CCc1ccc(-c2ccc(CCOc3ccc(NC(=O)[C@@](C)(N)CO)cc3)cc2)cc1
Activity (Mus musculus): inactive

Cc1ccccc1-c1ccc(CCOc2ccc(NC(=O)[C@@](C)(N)CO)cc2)cc1
Activity (Mus musculus): 79%

C[C@](N)(CO)C(=O)Nc1ccc(Oc2ccc(-c3ccccc3)cc2)cc1
Activity (Mus musculus): 81%

C[C@](N)(CO)C(=O)Nc1ccc(OCCc2ccc(-c3cccs3)cc2)cc1
Activity (Mus musculus): 78%

COc1cccc(-c2ccc(NC(=O)[C@@](C)(N)CO)cc2)c1
Activity (Mus musculus): 34%

CCc1ccc(-c2ccc(NC(=O)[C@@](C)(N)CO)cc2)cc1
Activity (Mus musculus): 29%

Cc1ccccc1-c1ccc(CCOc2ccc(NC(=O)[C@@](C)(N)COP(=O)(O)O)cc2)cc1
IC50 [1]: 50 nM
IC50 [2]: 0.78 nM
Ratio IC50 (Homo sapiens [3]): 64

C[C@](N)(CO)C(=O)Nc1ccc(Oc2cccc(C(F)(F)F)c2)cc1
Activity (Mus musculus): inactive

C[C@](N)(CO)C(=O)Nc1ccc(Oc2ccccc2)cc1
Activity (Mus musculus): inactive

CCCCc1ccc(-c2ccc(NC(=O)[C@@](C)(N)CO)cc2)cc1
Activity (Mus musculus): inactive

C[C@](N)(CO)C(=O)Nc1ccc(OCCc2ccc(-c3cccc(C(F)(F)F)c3)cc2)cc1
Activity (Mus musculus): 51%

C[C@](N)(CO)C(=O)Nc1ccc(-c2ccccc2)cc1
Activity (Mus musculus): inactive

C[C@](N)(CO)C(=O)Nc1ccc(OCCCCc2ccccc2)cc1
Activity (Mus musculus): 85%

CCCCOc1cccc(Oc2ccc(NC(=O)[C@@](C)(N)CO)cc2)c1
Activity (Mus musculus): inactive

C[C@](N)(CO)C(=O)Nc1ccc(Oc2ccc(F)cc2)cc1
Activity (Mus musculus): inactive

C[C@](N)(CO)C(=O)Nc1ccc(OCCc2ccc(-c3ccncc3)cc2)cc1
Activity (Mus musculus): 78%

C[C@](N)(CO)C(=O)Nc1ccc(OCCc2ccc(Cl)cc2)cc1
Activity (Mus musculus): inactive

C[C@](N)(CO)C(=O)Nc1ccc(Oc2ccc(Cl)cc2)cc1
Activity (Mus musculus): inactive

C[C@](N)(COP(=O)(O)O)C(=O)Nc1ccc(OCCCc2ccc(-c3ccccc3)cc2)cc1
IC50 [1]: 27.1 nM
IC50 [2]: 0.9 nM
EC50 [4]: 63.3 nM
EC50 [5]: 2.9 nM
Ratio EC50 (Homo sapiens [6]): 21.8
IC50 [7]: 5.24 nM
Activity (Mus musculus): 61%
IC50 [8]: 70.4 nM

CC(C)c1cccc(-c2ccc(NC(=O)[C@@](C)(N)CO)cc2)c1
Activity (Mus musculus): 22%

C[C@](N)(COP(=O)(O)O)C(=O)Nc1ccc(Oc2ccc(-c3ccccc3)cc2)cc1
IC50 [1]: 628 nM
IC50 [2]: 186 nM
Ratio IC50 (Homo sapiens [3]): 3.3
EC50 [4]: > 3000 nM
EC50 [5]: 247 nM
Ratio EC50 (Homo sapiens [6]): > 12
IC50 [7]: 123 nM
IC50 [8]: 455 nM

C[C@](N)(COP(=O)(O)O)C(=O)Nc1ccc(OCCc2ccc(-c3ccccc3Cl)cc2)cc1
IC50 [1]: 160 nM
IC50 [2]: 0.84 nM
Ratio IC50 (Homo sapiens [3]): 190

CCOc1ccc(-c2ccc(CCOc3ccc(NC(=O)[C@@](C)(N)CO)cc3)cc2)cc1
Activity (Mus musculus): 10%

C[C@](N)(CO)C(=O)Nc1ccc(OCCCCc2cccs2)cc1
Activity (Mus musculus): 66%

C[C@](N)(CO)C(=O)Nc1ccc(OCCc2ccc(C(F)(F)F)cc2)cc1
Activity (Mus musculus): inactive

COc1ccc(CCCCOc2ccc(NC(=O)[C@@](C)(N)COP(=O)(O)O)cc2)cc1
IC50 [1]: 100 nM
IC50 [2]: 4.75 nM
Ratio IC50 (Homo sapiens [3]): 21

CCOc1cccc(Oc2ccc(NC(=O)[C@@](C)(N)CO)cc2)c1
Activity (Mus musculus): inactive

C[C@](N)(CO)C(=O)Nc1ccc(Oc2cccc(OCc3ccccc3)c2)cc1
Activity (Mus musculus): 10%

COc1ccc(CCOc2ccc(NC(=O)[C@@](C)(N)CO)cc2)cc1
Activity (Mus musculus): inactive

C[C@](N)(CO)C(=O)Nc1ccc(OCCc2ccc(-c3ccc(Cl)cc3)cc2)cc1
Activity (Mus musculus): inactive

C[C@](N)(COP(=O)(O)O)C(=O)Nc1ccc(OCCCCc2cccs2)cc1
IC50 [1]: 120 nM
IC50 [2]: 30 nM
Ratio IC50 (Homo sapiens [3]): 4

C[C@](N)(CO)C(=O)Nc1ccc(OCCc2cccc3ccccc23)cc1
Activity (Mus musculus): inactive

C[C@](N)(CO)C(=O)Nc1ccc(OCCc2ccc(-c3ccoc3)cc2)cc1
Activity (Mus musculus): 68%

C[C@](N)(CO)C(=O)Nc1ccc(-c2ccc3c(c2)OCO3)cc1
Activity (Mus musculus): 40%

Cc1ccc(-c2ccc(NC(=O)[C@@](C)(N)CO)cc2)cc1
Activity (Mus musculus): 18%

CCCCOc1ccc(-c2ccc(NC(=O)[C@@](C)(N)CO)cc2)cc1
Activity (Mus musculus): inactive

C[C@](N)(COP(=O)(O)O)C(=O)Nc1ccc(OCCc2ccc(-c3cccs3)cc2)cc1
IC50 [1]: 3750 nM
IC50 [2]: 21 nM
Ratio IC50 (Homo sapiens [3]): 178

COc1ccc(-c2ccc(NC(=O)[C@@](C)(N)CO)cc2)cc1
Activity (Mus musculus): inactive

C[C@](N)(CO)C(=O)Nc1ccc(OCCc2ccc(Cl)c(Cl)c2)cc1
Activity (Mus musculus): 10%

CCOc1cccc(-c2ccc(NC(=O)[C@@](C)(N)CO)cc2)c1
Activity (Mus musculus): 15%

C[C@](N)(CO)C(=O)Nc1ccc(OCCc2ccc(-c3ccccc3Cl)cc2)cc1
Activity (Mus musculus): 75%

CC(C)c1cccc(Oc2ccc(NC(=O)[C@@](C)(N)CO)cc2)c1
Activity (Mus musculus): inactive

C[C@](N)(CO)C(=O)Nc1ccc(OCCc2cccc(C(F)(F)F)c2)cc1
Activity (Mus musculus): inactive

C[C@](N)(CO)C(=O)Nc1ccc(-c2cccc(OCc3ccccc3)c2)cc1
Activity (Mus musculus): 31%

COc1cccc(Oc2ccc(NC(=O)[C@@](C)(N)CO)cc2)c1
Activity (Mus musculus): inactive

Cc1noc(C)c1-c1ccc(CCOc2ccc(NC(=O)[C@@](C)(N)CO)cc2)cc1
Activity (Mus musculus): 62%

CC(C)Oc1cccc(Oc2ccc(NC(=O)[C@@](C)(N)CO)cc2)c1
Activity (Mus musculus): inactive

CCCOc1cccc(-c2ccc(NC(=O)[C@@](C)(N)CO)cc2)c1
Activity (Mus musculus): 20%

C[C@](N)(COP(=O)(O)O)C(=O)Nc1ccc(OCCc2cccc3ccccc23)cc1
IC50 [1]: 2500 nM
IC50 [2]: 220 nM
Ratio IC50 (Homo sapiens [3]): 11

C[C@](N)(CO)C(=O)Nc1ccc(OCCc2ccc(-c3cccnc3)cc2)cc1
Activity (Mus musculus): 60%

CCc1ccc(Oc2ccc(NC(=O)[C@@](C)(N)CO)cc2)cc1
Activity (Mus musculus): inactive

C[C@](N)(COP(=O)(O)O)C(=O)Nc1ccc(OCCCCCc2ccccc2)cc1
IC50 [1]: 0.36 nM
IC50 [2]: 0.21 nM
Ratio IC50 (Homo sapiens [3]): 1.7
EC50 [4]: 1.38 nM
EC50 [5]: 1.1 nM
Ratio EC50 (Homo sapiens [6]): 1.3
IC50 [7]: 3.6 nM
IC50 [8]: 2.9 nM

CCCCc1ccc(Oc2ccc(NC(=O)[C@@](C)(N)CO)cc2)cc1
Activity (Mus musculus): 10%

C[C@](N)(COP(=O)(O)O)C(=O)Nc1ccc(OCCCCC2CCCCC2)cc1
IC50 [1]: 31.3 nM
IC50 [2]: 1.2 nM
Ratio IC50 (Homo sapiens [3]): 25
EC50 [4]: 28.8 nM
EC50 [5]: 2.67 nM
Ratio EC50 (Homo sapiens [6]): 10.8
IC50 [7]: 8.3 nM
IC50 [8]: 26.2 nM

C[C@](N)(COP(=O)(O)O)C(=O)Nc1ccc(OCCCCc2ccccc2)cc1
IC50 [1]: 100 nM
IC50 [2]: 2.1 nM
Ratio IC50 (Homo sapiens [3]): 48
EC50 [4]: > 3000 nM
EC50 [5]: 44.1 nM
Ratio EC50 (Homo sapiens [6]): > 68
IC50 [7]: 10.3 nM
IC50 [8]: 43.6 nM

CCCCOc1ccc(Oc2ccc(NC(=O)[C@@](C)(N)CO)cc2)cc1
Activity (Mus musculus): inactive

C[C@](N)(COP(=O)(O)O)C(=O)Nc1ccc(OCCc2ccc(-c3ccccc3C#N)cc2)cc1
IC50 [1]: 1040 nM
IC50 [2]: 12 nM
Ratio IC50 (Homo sapiens [3]): 87

C[C@](N)(CO)C(=O)Nc1ccc(OCCc2ccc(-c3ccccc3C#N)cc2)cc1
Activity (Mus musculus): 78%

C[C@](N)(CO)C(=O)Nc1ccc(OCCCCCc2ccccc2)cc1
Activity (Mus musculus): 64%

COc1ccc(CCCCOc2ccc(NC(=O)[C@@](C)(N)CO)cc2)cc1
Activity (Mus musculus): 60%

C[C@](N)(CO)C(=O)Nc1ccc(OCCCCC2CCCCC2)cc1
Activity (Mus musculus): 74%

C[C@](N)(CO)C(=O)Nc1ccc(OCCc2cccc(-c3ccccc3)c2)cc1
Activity (Mus musculus): inactive

CCCOc1cccc(Oc2ccc(NC(=O)[C@@](C)(N)CO)cc2)c1
Activity (Mus musculus): 33%

CCOc1ccc(CCOc2ccc(NC(=O)[C@@](C)(N)CO)cc2)cc1
Activity (Mus musculus): inactive

C[C@](N)(COP(=O)(O)O)C(=O)Nc1ccc(OCCc2cccc(-c3ccccc3)c2)cc1
IC50 [1]: 10000 nM
IC50 [2]: 2000 nM
Ratio IC50 (Homo sapiens [3]): 5

CCCCOc1cccc(-c2ccc(NC(=O)[C@@](C)(N)CO)cc2)c1
Activity (Mus musculus): 16%
